From ChEMBL document CHEMBL3244048, “Synthesis and biological activity of potential antimetabolites of L-fucose” (1979)
Calls of active or inactive are those of the source. The rule behind the calls is not given here.

Each compound was assayed on P388 (assay: Cytotoxicity against mouse P388 cells assessed as growth inhibition at 1x10'-5 M after 72 hrs by Coulter counting analysis relative to control). Settings: P388, 72 h, read-out: GI.
Assay type: functional
How it was run: (§1)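 P388 leukemia cells seeded at 1.1 × 10^4 cells/mL in Fischer's medium with 10% horse serum. Compound dissolved in 0.9% NaCl, with or without 3% Me2SO, at ten times final concentration, filter-sterilized, and added at one-tenth volume. Incubation at 37 °C under 5% CO2; cell numbers counted in triplicate by electronic particle counter after 72 h.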

Compound | inhibition of growth at 10 µM
OC1O[C@@H](CCl)[C@@H](O)[C@@H](O)[C@@H]1O (stereo not given in full) | 10%
COC[C@@H]1OC(O)[C@@H](O)[C@H](O)[C@@H]1O (stereo not given in full) | 12%
Cc1ccc(S(=O)(=O)OC[C@@H]2OC(O)[C@@H](O)[C@H](O)[C@@H]2O)cc1 (stereo not given in full) | 14%
[N-]=[N+]=NC[C@@H]1OC(O)[C@@H](O)[C@H](O)[C@@H]1O (stereo not given in full) | 7%
O=C(NC[C@@H]1OC(O)[C@@H](O)[C@H](O)[C@@H]1O)C(F)(F)F (stereo not given in full) | 7%
OC1O[C@@H](CF)[C@@H](O)[C@@H](O)[C@@H]1O (stereo not given in full) | 3%
CC(=O)NC[C@@H]1OC(O)[C@@H](O)[C@H](O)[C@@H]1O (stereo not given in full) | 15%

What follows are compounds tested on P388 (assay: Cytotoxicity against mouse P388 cells assessed as growth inhibition at 1x10'-3 M after 72 hrs by Coulter counting analysis relative to control). Settings: P388, 72 h, read-out: GI.
Assay type: functional
How it was run: as §1

Compound | inhibition of growth at 1000 µM
OC1O[C@@H](C(F)F)[C@@H](O)[C@@H](O)[C@@H]1O (stereo not given in full) | 0%
OC1O[C@@H](CCl)[C@@H](O)[C@@H](O)[C@@H]1O (stereo not given in full) | 15%
COC[C@@H]1OC(O)[C@@H](O)[C@H](O)[C@@H]1O (stereo not given in full) | 73%
Cc1ccc(S(=O)(=O)OC[C@@H]2OC(O)[C@@H](O)[C@H](O)[C@@H]2O)cc1 (stereo not given in full) | 96%
CCOC[C@@H]1OC(O)[C@@H](O)[C@H](O)[C@@H]1O (stereo not given in full) | 23%
CS(=O)(=O)OC[C@@H]1OC(O)[C@@H](O)[C@H](O)[C@@H]1O (stereo not given in full) | 96%
[N-]=[N+]=NC[C@@H]1OC(O)[C@@H](O)[C@H](O)[C@@H]1O (stereo not given in full) | 20%
OC1O[C@@H](COCc2ccccc2)[C@@H](O)[C@@H](O)[C@@H]1O (stereo not given in full) | 26%
CC[C@@H]1OC(O)[C@@H](O)[C@H](O)[C@@H]1O (stereo not given in full) | 2%
O=C(NC[C@@H]1OC(O)[C@@H](O)[C@H](O)[C@@H]1O)C(F)(F)F (stereo not given in full) | 36%
OC1O[C@@H](CF)[C@@H](O)[C@@H](O)[C@@H]1O (stereo not given in full) | 8%
OC1O[C@@H](CI)[C@@H](O)[C@@H](O)[C@@H]1O (stereo not given in full) | 91%
CC(=O)NC[C@@H]1OC(O)[C@@H](O)[C@H](O)[C@@H]1O (stereo not given in full) | 16%
O=S(=O)(OC[C@@H]1OC(O)[C@@H](O)[C@H](O)[C@@H]1O)c1ccccc1 (stereo not given in full) | 97%
OC1O[C@@H](CBr)[C@@H](O)[C@@H](O)[C@@H]1O (stereo not given in full) | 97%

What follows are compounds tested on P388 (assay: Cytotoxicity against mouse P388 cells assessed as growth inhibition at 5x10'-4 M after 72 hrs by Coulter counting analysis relative to control). Settings: P388, 72 h, read-out: GI.
Assay type: functional
How it was run: as §1

Compound | inhibition of growth at 500 µM
OC1O[C@@H](C(F)F)[C@@H](O)[C@@H](O)[C@@H]1O (stereo not given in full) | 0%
Cc1ccc(S(=O)(=O)OC[C@@H]2OC(O)[C@@H](O)[C@H](O)[C@@H]2O)cc1 (stereo not given in full) | 94%
CCOC[C@@H]1OC(O)[C@@H](O)[C@H](O)[C@@H]1O (stereo not given in full) | 31%
CS(=O)(=O)OC[C@@H]1OC(O)[C@@H](O)[C@H](O)[C@@H]1O (stereo not given in full) | 86%
OC1O[C@@H](COCc2ccccc2)[C@@H](O)[C@@H](O)[C@@H]1O (stereo not given in full) | 21%
OC1O[C@@H](CI)[C@@H](O)[C@@H](O)[C@@H]1O (stereo not given in full) | 71%
O=S(=O)(OC[C@@H]1OC(O)[C@@H](O)[C@H](O)[C@@H]1O)c1ccccc1 (stereo not given in full) | 95%
OC1O[C@@H](CBr)[C@@H](O)[C@@H](O)[C@@H]1O (stereo not given in full) | 87%

The compounds below were run on P388 (assay: Cytotoxicity against mouse P388 cells assessed as growth inhibition at 1x10'-4 M after 72 hrs by Coulter counting analysis relative to control). Settings: P388, 72 h, read-out: GI.
Assay type: functional
How it was run: as §1

Compound | inhibition of growth at 100 µM
OC1O[C@@H](C(F)F)[C@@H](O)[C@@H](O)[C@@H]1O (stereo not given in full) | 0%
OC1O[C@@H](CCl)[C@@H](O)[C@@H](O)[C@@H]1O (stereo not given in full) | 10%
COC[C@@H]1OC(O)[C@@H](O)[C@H](O)[C@@H]1O (stereo not given in full) | 16%
Cc1ccc(S(=O)(=O)OC[C@@H]2OC(O)[C@@H](O)[C@H](O)[C@@H]2O)cc1 (stereo not given in full) | 25%
CCOC[C@@H]1OC(O)[C@@H](O)[C@H](O)[C@@H]1O (stereo not given in full) | 25%
CS(=O)(=O)OC[C@@H]1OC(O)[C@@H](O)[C@H](O)[C@@H]1O (stereo not given in full) | 56%
[N-]=[N+]=NC[C@@H]1OC(O)[C@@H](O)[C@H](O)[C@@H]1O (stereo not given in full) | 12%
OC1O[C@@H](COCc2ccccc2)[C@@H](O)[C@@H](O)[C@@H]1O (stereo not given in full) | 17%
O=C(NC[C@@H]1OC(O)[C@@H](O)[C@H](O)[C@@H]1O)C(F)(F)F (stereo not given in full) | 14%
OC1O[C@@H](CF)[C@@H](O)[C@@H](O)[C@@H]1O (stereo not given in full) | 10%
OC1O[C@@H](CI)[C@@H](O)[C@@H](O)[C@@H]1O (stereo not given in full) | 44%
CC(=O)NC[C@@H]1OC(O)[C@@H](O)[C@H](O)[C@@H]1O (stereo not given in full) | 9%
O=S(=O)(OC[C@@H]1OC(O)[C@@H](O)[C@H](O)[C@@H]1O)c1ccccc1 (stereo not given in full) | 52%
OC1O[C@@H](CBr)[C@@H](O)[C@@H](O)[C@@H]1O (stereo not given in full) | 33%

What follows are compounds tested on P388 (assay: Cytotoxicity against mouse P388 cells assessed as growth inhibition at 2.5x10'-4 M after 72 hrs by Coulter counting analysis relative to control). Settings: P388, 72 h, read-out: GI.
Assay type: functional
How it was run: as §1

Compound | inhibition of growth at 250 µM
CC(=O)O[C@@H]1O[C@@H](C(F)F)[C@@H](OC(C)=O)[C@@H](OC(C)=O)[C@@H]1OC(C)=O | 89%

Each compound was assayed on P388 (assay: Displacement of L-[3H]-fucose from glycoprotein in mouse P388 cells at 10^-4 to 10^-3 M incubated for 2 hrs prior to radioligand addition measured after 30 mins by scintillation spectrometric analysis). Settings: not given.
Assay type: cell-based
How it was run: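 P388 cells grown to midlog phase (4 × 10^5 cells/mL) in Fischer's medium plus 10% horse serum, then resuspended in fresh medium at 5 × 10^6 cells/mL. Preincubated 2 h at 37 °C with shaking with compound at 10^-4 or 10^-3 M. L-[3H]fucose and [14C]glucosamine (nonspecific control) then added for 30 min. Stopped with cold 10% TCA; pellets washed, lipid-extracted, hydrolyzed in 0.5 N NaOH at 85 °C; scintillation counting.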

Compound | inhibition
OC1O[C@@H](C(F)F)[C@@H](O)[C@@H](O)[C@@H]1O (stereo not given in full) | inactive
OC1O[C@@H](CCl)[C@@H](O)[C@@H](O)[C@@H]1O (stereo not given in full) | inactive
COC[C@@H]1OC(O)[C@@H](O)[C@H](O)[C@@H]1O (stereo not given in full) | inactive
Cc1ccc(S(=O)(=O)OC[C@@H]2OC(O)[C@@H](O)[C@H](O)[C@@H]2O)cc1 (stereo not given in full) | inactive
CCOC[C@@H]1OC(O)[C@@H](O)[C@H](O)[C@@H]1O (stereo not given in full) | inactive
CS(=O)(=O)OC[C@@H]1OC(O)[C@@H](O)[C@H](O)[C@@H]1O (stereo not given in full) | inactive
[N-]=[N+]=NC[C@@H]1OC(O)[C@@H](O)[C@H](O)[C@@H]1O (stereo not given in full) | inactive
OC1O[C@@H](COCc2ccccc2)[C@@H](O)[C@@H](O)[C@@H]1O (stereo not given in full) | inactive
CC[C@@H]1OC(O)[C@@H](O)[C@H](O)[C@@H]1O (stereo not given in full) | inactive
O=C(NC[C@@H]1OC(O)[C@@H](O)[C@H](O)[C@@H]1O)C(F)(F)F (stereo not given in full) | inactive
OC1O[C@@H](CF)[C@@H](O)[C@@H](O)[C@@H]1O (stereo not given in full) | inactive
OC1O[C@@H](CI)[C@@H](O)[C@@H](O)[C@@H]1O (stereo not given in full) | inactive
CC(=O)NC[C@@H]1OC(O)[C@@H](O)[C@H](O)[C@@H]1O (stereo not given in full) | inactive
O=S(=O)(OC[C@@H]1OC(O)[C@@H](O)[C@H](O)[C@@H]1O)c1ccccc1 (stereo not given in full) | inactive
OC1O[C@@H](CBr)[C@@H](O)[C@@H](O)[C@@H]1O (stereo not given in full) | inactive
